Assays:
[1] = Retention time of the compound by HPLC method; assay type: physicochemical
[2] = Drug distribution in eyes of C57BL/6J mouse bearing mouse B16F0 cells at 18 to 20 MBq, iv measured over 72 hrs by SPECT imaging study; assay type: ADME, organism-based, Eye; settings: in vivo
Method in brief: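 Female C57BL/6J mice (5–6 weeks) were inoculated s.c. on the left flank with 3 × 10^5 B16F0 cells in PBS and used after 11 days, with tumors 2–12 mm. Each received 18–20 MBq in 100 μL by lateral tail vein (n = 3 per tracer). Planar SPECT was done under isoflurane at 10–60 min, 3, 6, 24, 48 and 72 h. ROI pixel values were decay-corrected.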

Mus musculus [3] = test: Biodistribution in tumor of C57BL/6J mouse bearing mouse B16F0 cells at 0.37 to 1.85 MBq, iv after 48 hrs by gamma counting method; assay type: ADME, organism-based; settings: in vivo
Method in brief: (§1)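 Female C57BL/6J mice (5−6 weeks), s.c. inoculated on left flank with 3 × 10^5 B16F0 cells in Ca2+/Mg2+-free PBS, used 11 days later (tumors 2−12 mm). Radiotracer given via tail vein in 100 μL (~0.37 MBq for 1−24 h, 1.85 MBq for 48 h). Organs dissected, weighed, γ-counted, decay corrected. Expressed as % ID/g against injected-dose dilutions. Mean ± SEM, n = 5.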

Mus musculus [4] = test: Biodistribution in eyes of C57BL/6J mouse bearing mouse B16F0 cells at 0.37 to 1.85 MBq, iv after 1 hr by gamma counting method; assay type: ADME, organism-based, Eye; settings: in vivo; method in brief: as §1
Mus musculus [5] = test: Biodistribution in eyes of C57BL/6J mouse bearing mouse B16F0 cells at 0.37 to 1.85 MBq, iv after 3 hrs by gamma counting method; assay type: ADME, organism-based, Eye; settings: in vivo; method in brief: as §1
Mus musculus [6] = test: Biodistribution in eyes of C57BL/6J mouse bearing mouse B16F0 cells at 0.37 to 1.85 MBq, iv after 48 hrs by gamma counting method; assay type: ADME, organism-based, Eye; settings: in vivo; method in brief: as §1
Mus musculus [7] = test: Biodistribution in large gastrointestinal tract of C57BL/6J mouse bearing mouse B16F0 cells at 0.37 to 1.85 MBq, iv after 3 hrs by gamma counting method; assay type: ADME, organism-based, Large intestine; settings: in vivo; method in brief: as §1
Mus musculus [8] = test: Biodistribution in large gastrointestinal tract of C57BL/6J mouse bearing mouse B16F0 cells at 0.37 to 1.85 MBq, iv after 6 hrs by gamma counting method; assay type: ADME, organism-based; settings: in vivo; method in brief: as §1
Mus musculus [9] = test: Biodistribution in large gastrointestinal tract of C57BL/6J mouse bearing mouse B16F0 cells at 0.37 to 1.85 MBq, iv after 24 hrs by gamma counting method; assay type: ADME, organism-based, Large intestine; settings: in vivo; method in brief: as §1
Mus musculus [10] = test: Biodistribution in large gastrointestinal tract of C57BL/6J mouse bearing mouse B16F0 cells at 0.37 to 1.85 MBq, iv after 48 hrs by gamma counting method; assay type: ADME, organism-based; settings: in vivo; method in brief: as §1
Mus musculus [11] = test: Biodistribution in small gastrointestinal tract of C57BL/6J mouse bearing mouse B16F0 cells at 0.37 to 1.85 MBq, iv after 1 hr by gamma counting method; assay type: ADME, organism-based, Small intestine; settings: in vivo; method in brief: as §1
Mus musculus [12] = test: Biodistribution in small gastrointestinal tract of C57BL/6J mouse bearing mouse B16F0 cells at 0.37 to 1.85 MBq, iv after 6 hrs by gamma counting method; assay type: ADME, organism-based, Small intestine; settings: in vivo; method in brief: as §1
Mus musculus [13] = test: Biodistribution in small gastrointestinal tract of C57BL/6J mouse bearing mouse B16F0 cells at 0.37 to 1.85 MBq, iv after 48 hrs by gamma counting method; assay type: ADME, organism-based; settings: in vivo; method in brief: as §1
Mus musculus [14] = test: Biodistribution in thyroid gland of C57BL/6J mouse bearing mouse B16F0 cells at 0.37 to 1.85 MBq, iv after 1 hr by gamma counting method; assay type: ADME, organism-based; settings: in vivo; method in brief: as §1
Mus musculus [15] = test: Biodistribution in thyroid gland of C57BL/6J mouse bearing mouse B16F0 cells at 0.37 to 1.85 MBq, iv after 3 hrs by gamma counting method; assay type: ADME, organism-based; settings: in vivo; method in brief: as §1
Spleen [16] = test: Biodistribution in spleen of C57BL/6J mouse bearing mouse B16F0 cells at 0.37 to 1.85 MBq, iv after 3 hrs by gamma counting method; assay type: ADME, organism-based; settings: in vivo; method in brief: as §1
Spleen [17] = test: Biodistribution in spleen of C57BL/6J mouse bearing mouse B16F0 cells at 0.37 to 1.85 MBq, iv after 6 hrs by gamma counting method; assay type: ADME, organism-based; settings: in vivo; method in brief: as §1
Spleen [18] = test: Biodistribution in spleen of C57BL/6J mouse bearing mouse B16F0 cells at 0.37 to 1.85 MBq, iv after 48 hrs by gamma counting method; assay type: ADME, organism-based; settings: in vivo; method in brief: as §1
Liver [19] = test: Biodistribution in liver of C57BL/6J mouse bearing mouse B16F0 cells at 0.37 to 1.85 MBq, iv after 1 hr by gamma counting method; assay type: ADME, organism-based; settings: in vivo; method in brief: as §1
Liver [20] = test: Biodistribution in liver of C57BL/6J mouse bearing mouse B16F0 cells at 0.37 to 1.85 MBq, iv after 6 hrs by gamma counting method; assay type: ADME, organism-based; settings: in vivo; method in brief: as §1
Liver [21] = test: Biodistribution in liver of C57BL/6J mouse bearing mouse B16F0 cells at 0.37 to 1.85 MBq, iv after 24 hrs by gamma counting method; assay type: ADME, organism-based; settings: in vivo; method in brief: as §1
Liver [22] = test: Biodistribution in liver of C57BL/6J mouse bearing mouse B16F0 cells at 0.37 to 1.85 MBq, iv after 48 hrs by gamma counting method; assay type: ADME, organism-based; settings: in vivo; method in brief: as §1
Kidney [23] = test: Biodistribution in kidney of C57BL/6J mouse bearing mouse B16F0 cells at 0.37 to 1.85 MBq, iv after 1 hr by gamma counting method; assay type: ADME, organism-based; settings: in vivo; method in brief: as §1
Kidney [24] = test: Biodistribution in kidney of C57BL/6J mouse bearing mouse B16F0 cells at 0.37 to 1.85 MBq, iv after 48 hrs by gamma counting method; assay type: ADME, organism-based; settings: in vivo; method in brief: as §1
Mus musculus [25] = test: Whole body clearance in C57BL/6J mouse bearing mouse B16F0 cells at 0.37 to 1.85 MBq, iv after 16 hrs by gamma counting method; assay type: ADME, organism-based; settings: in vivo
[26] = Ratio of AUC in tumor to skin of C57BL/6J mouse bearing mouse B16F0 cells at 0.37 to 1.85 MBq, iv by gamma counting method; assay type: ADME, organism-based; settings: in vivo
Method in brief: (§2)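 Biodistribution in B16F0-bearing C57BL/6J mice given i.v. tail-vein tracer (~0.37 MBq for 1–24 h, 1.85 MBq for 48 h). Sacrifice at 1, 3, 6, 16, 24 and 48 h, then organs dissected, weighed and γ-counted as decay-corrected % ID/g. Tumor AUC divided by each organ AUC; mean of ratios ± SEM, n = 5.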

[27] = Ratio of AUC in tumor to eyes of C57BL/6J mouse bearing mouse B16F0 cells at 0.37 to 1.85 MBq, iv by gamma counting method; assay type: ADME, organism-based; settings: in vivo; method in brief: as §2
[28] = Ratio of AUC in tumor to gastrointestinal tract of C57BL/6J mouse bearing mouse B16F0 cells at 0.37 to 1.85 MBq, iv by gamma counting method; assay type: ADME, organism-based; settings: in vivo; method in brief: as §2
[29] = Stability in eyes of C57BL/6J mouse bearing mouse B16F0 cells assessed as intact parent compound level at 0.37 to 1.85 MBq, iv after 24 hrs by radio-HPLC and radio-TLC method; assay type: ADME, organism-based, Eye; settings: in the assay text read “20 MBq” for “0.37 to 1.85 MBq”, read-out: Stability
Method in brief: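 Tumor-bearing C57BL/6J mice were sampled 3 and 24 h after i.v. tracer. Tissue was sonicated in CH3CN/water (3:2) with cold iodo standard and KI, then centrifuged. Urine was diluted and spiked; plasma was spiked, with CH3CN precipitation for TLC. Intact fraction came from silica radio-TLC (spot matching standard Rf) and radio-HPLC with precolumn/C18 column switching.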

Row | Compound | Retention_time [1] [min] | Drug uptake [2] | Drug uptake (Mus musculus [3]) [% ID/g] | Drug uptake (Mus musculus [4]) [% ID/g] | Drug uptake (Mus musculus [5]) [% ID/g] | Drug uptake (Mus musculus [6]) [% ID/g] | Drug uptake (Mus musculus [7]) [% ID/g] | Drug uptake (Mus musculus [8]) [% ID/g] | Drug uptake (Mus musculus [9]) [% ID/g] | Drug uptake (Mus musculus [10]) [% ID/g] | Drug uptake (Mus musculus [11]) [% ID/g] | Drug uptake (Mus musculus [12]) [% ID/g] | Drug uptake (Mus musculus [13]) [% ID/g] | Drug uptake (Mus musculus [14]) [% ID/g] | Drug uptake (Mus musculus [15]) [% ID/g] | Drug uptake (Spleen [16]) [% ID/g] | Drug uptake (Spleen [17]) [% ID/g] | Drug uptake (Spleen [18]) [% ID/g] | Drug uptake (Liver [19]) [% ID/g] | Drug uptake (Liver [20]) [% ID/g] | also measured
1 | O=C(c1ccc2cccnc2n1)N1CCN(Cc2ccc([123I])cc2)CC1 | 12.2 | Active | 13.1 | 32 | 36 | 31.6 | 11.9 | 18.6 | 1.4 | 0.3 | 14.4 | 6.1 | 0.2 | 2.3 | 2.2 | 2.3 | 2.1 | 0.2 | 15.9 | 10.1 | Drug uptake (Liver [21]): 1.8 % ID/g; Drug uptake (Liver [22]): 0.7 % ID/g; Drug uptake (Kidney [23]): 7.5 % ID/g; Drug uptake (Kidney [24]): 0.5 % ID/g; CL (Mus musculus [25]): > 98%; Ratio [26]: 45.3; Ratio [27]: 0.47; Ratio [28]: 5.5; remaining at 24 h [29]: 35%
2 | O=C(CN1Cc2ccccc2C1=O)NC1CCN(Cc2ccc([123I])cc2)CC1 | 14.8 | Active | 13.2 | 13.7 | 20.8 | 38.7 | 10.9 | 17.6 | 8 | 0.6 | 11.9 | 9.8 | 0.3 | 3.4 | 3.4 | 7.6 | 3.6 | 0.1 | 41.8 | 35.1 | Drug uptake (Liver [21]): 7.8 % ID/g; Drug uptake (Liver [22]): 1.9 % ID/g; Drug uptake (Kidney [23]): 8 % ID/g; Drug uptake (Kidney [24]): 0.3 % ID/g; CL (Mus musculus [25]): > 98%; Ratio [26]: 24.4; Ratio [27]: 0.44; Ratio [28]: 3; remaining at 24 h [29]: 80%
